Compound activity as filed in PubChem BioAssay.
The list is not random: actives were taken first. Their share in the collection is about 1.9%.
Rin1-Abl PPI inh = inhibitors of human Rin1-Abl protein interaction | TR-FRET Rin1/Abl binding, biochemical | inhibition, % at 7.35 µM | 0.4% of 360,000 active; in the data active = inhibition above about 5%, passing the limit was not always enough
Target sequence (P00519 whole entry, looked up): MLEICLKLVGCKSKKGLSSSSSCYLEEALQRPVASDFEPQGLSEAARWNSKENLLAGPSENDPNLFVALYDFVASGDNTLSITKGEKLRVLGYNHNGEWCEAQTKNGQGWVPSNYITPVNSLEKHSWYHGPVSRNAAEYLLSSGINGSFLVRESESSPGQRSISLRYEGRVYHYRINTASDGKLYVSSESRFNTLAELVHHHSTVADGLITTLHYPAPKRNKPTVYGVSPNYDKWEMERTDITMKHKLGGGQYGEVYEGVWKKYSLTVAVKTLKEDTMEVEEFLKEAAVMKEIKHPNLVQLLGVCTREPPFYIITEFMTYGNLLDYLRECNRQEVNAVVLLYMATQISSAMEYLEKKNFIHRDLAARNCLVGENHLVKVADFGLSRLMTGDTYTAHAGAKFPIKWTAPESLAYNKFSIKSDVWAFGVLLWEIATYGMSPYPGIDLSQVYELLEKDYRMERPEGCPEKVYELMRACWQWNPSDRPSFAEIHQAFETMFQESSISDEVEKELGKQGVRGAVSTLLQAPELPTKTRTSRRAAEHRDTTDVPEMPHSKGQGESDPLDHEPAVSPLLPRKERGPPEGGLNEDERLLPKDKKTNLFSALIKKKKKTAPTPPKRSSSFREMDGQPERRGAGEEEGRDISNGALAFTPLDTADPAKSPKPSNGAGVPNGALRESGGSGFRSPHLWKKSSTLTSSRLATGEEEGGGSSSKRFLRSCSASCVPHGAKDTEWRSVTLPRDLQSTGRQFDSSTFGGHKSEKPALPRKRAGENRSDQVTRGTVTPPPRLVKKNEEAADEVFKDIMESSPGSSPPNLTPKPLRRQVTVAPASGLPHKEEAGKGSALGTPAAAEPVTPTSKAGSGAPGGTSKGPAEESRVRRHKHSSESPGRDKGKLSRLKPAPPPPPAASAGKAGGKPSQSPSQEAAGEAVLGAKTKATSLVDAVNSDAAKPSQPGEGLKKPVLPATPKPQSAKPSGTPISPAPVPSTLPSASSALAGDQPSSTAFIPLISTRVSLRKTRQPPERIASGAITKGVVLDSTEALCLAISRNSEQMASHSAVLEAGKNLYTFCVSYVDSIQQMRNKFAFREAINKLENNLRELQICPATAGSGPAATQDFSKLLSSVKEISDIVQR
Target sequence (Q13671 whole entry, looked up): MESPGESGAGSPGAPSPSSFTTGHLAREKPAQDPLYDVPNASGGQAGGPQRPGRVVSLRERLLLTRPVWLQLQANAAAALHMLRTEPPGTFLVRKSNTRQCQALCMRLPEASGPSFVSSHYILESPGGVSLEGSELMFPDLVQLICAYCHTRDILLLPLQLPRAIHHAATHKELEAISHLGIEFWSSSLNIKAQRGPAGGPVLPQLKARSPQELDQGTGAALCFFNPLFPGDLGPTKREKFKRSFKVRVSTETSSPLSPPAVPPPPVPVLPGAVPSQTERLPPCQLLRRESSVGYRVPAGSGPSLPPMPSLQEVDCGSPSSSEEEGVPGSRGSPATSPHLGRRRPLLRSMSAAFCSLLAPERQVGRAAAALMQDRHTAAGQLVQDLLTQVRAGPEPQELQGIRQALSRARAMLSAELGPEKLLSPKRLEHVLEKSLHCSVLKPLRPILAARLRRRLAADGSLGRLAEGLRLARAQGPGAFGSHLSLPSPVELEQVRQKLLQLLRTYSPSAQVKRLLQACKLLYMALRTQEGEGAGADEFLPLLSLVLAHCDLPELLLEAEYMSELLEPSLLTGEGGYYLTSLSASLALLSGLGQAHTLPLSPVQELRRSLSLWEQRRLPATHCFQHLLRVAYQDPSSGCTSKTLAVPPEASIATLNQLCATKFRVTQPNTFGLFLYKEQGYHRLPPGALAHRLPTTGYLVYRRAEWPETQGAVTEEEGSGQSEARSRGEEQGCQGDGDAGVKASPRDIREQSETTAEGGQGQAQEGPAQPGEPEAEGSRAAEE
GRK2 inh = blocks RNA aptamer binding to human GRK2; P25098; bead flow cytometry, FAM-aptamer displacement from GRK2; inhibition of aptamer binding, % at 10 µM; 0.59% of 330,000 active;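 active = inhibition of aptamer binding above 40%, roughly 3 SD of noise, on plates passing a quality check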;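 also: median bead fluorescence of bound FAM aptamer so fluorescent compounds give negative values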
SR-BI DiI-HDL act = activators of SR-BI mediated HDL lipid uptake; 0.096% of 320,000 active; activation, % at 12.5 µM; CHO ldlA[mSR-BI] cells, DiI-HDL uptake fluorescence, 3 h; 100 = double the neutral-control signal;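 active = mean replicate activation of at least 60% and every replicate at or above 60%; inconclusive = mean or all-replicate condition met, but not both; inactive = mean below 60% and not all replicates reaching 60%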
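system = CHO ldlA[mSR-BI] cells, LDL receptor-null, SR-BI overexpressing | medium = Ham's F12 with 0.5% BSA, HEPES 25 mM, pH 7.4 | probe or stimulus = DiI-HDL 10 µg/mL | compound dosing = single-point compound dose | incubation = compound exposure 3 h, 37 °C | technique = DiI fluorescence, bottom read | read-out = cell-associated DiI fluorescence as measure of HDL uptake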
SR-BI DiI inh = mouse SR-BI HDL lipid transfer inhibition. Q61009. ldlA[mSR-BI] CHO cells, DiI-HDL uptake fluorescence, 3 h. inhibition, % at 12.5 µM. 0.96% of 320,000 active;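 active = mean replicate inhibition of at least 70% and a set share of replicates each scoring 70 or more; inconclusive = meets just one of the two criteria; inactive = fails both criteria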
Of the large screens only hits and unclear results are named; the others gave an inactive call.

Cc1ccc(NC(=O)c2cc(NC(=O)c3ccco3)ccc2N2CCCCC2)cc1	SR-BI DiI inh 72.6
OC[C@@H]1CN(Cc2ccc3c(c2)OCO3)C[C@H](n2cnc3c(NC4CCCC4)ncnc32)O1	none (no result: GRK2 inh, SR-BI DiI-HDL act, SR-BI DiI inh)
O=C(Nc1ccc(F)c(Cl)c1)c1cc(C2CCCN(C(=O)CCc3ccccc3)C2)on1 (centres undefined)	none (no result: GRK2 inh, SR-BI DiI-HDL act, SR-BI DiI inh)
CCOC(=O)C1(C)CCCN(C(=O)c2ccc(OC)cc2OC)C1 (centres undefined)	none (no result: GRK2 inh, SR-BI DiI-HDL act, SR-BI DiI inh)
Cc1ccn2c(Cc3ccccc3)c(-c3ccc(F)cc3)nc2c1	none (no result: GRK2 inh, SR-BI DiI-HDL act, SR-BI DiI inh)
COc1cccc(-c2nc(N3CCCC3)c3ccccc3n2)c1O	none
CCc1ccc(NC(=O)CCS(=O)(=O)c2ccc3c(c2)CCN3C(C)=O)cc1	none
Cc1cc(C)cc(OCC(=O)OCc2cc([N+](=O)[O-])cc3c2OCOC3)c1	none
CCCCCC(=O)Nc1nc(C)c(-c2csc(Nc3ccc(Cl)cc3)n2)s1	SR-BI DiI inh 96
CN(C)c1ccc(/C=N/NC(=O)C(=O)/C=C2\NC3(CCCC3)Cc3ccccc32)cc1	SR-BI DiI inh 94
O=C(c1ccc(Br)cc1)c1cc([N+](=O)[O-])ccc1N1CCCCC1	SR-BI DiI inh 88
Cc1ccc(S(=O)(=O)Nc2ccccc2N=Cc2c(F)c(F)c(F)c(F)c2F)cc1	SR-BI DiI inh 92 (no result: GRK2 inh)
COC(=O)c1c(-c2ccc(N(C)C)cc2)sc2ccc(OC)cc12	SR-BI DiI inh 78.9
O=C(Cc1ccccc1[N+](=O)[O-])NCC1(c2cccc3c2OCO3)OCCO1	none (no result: GRK2 inh)
C=CCN(CC(=O)Nc1cccnc1)S(=O)(=O)c1ccc(Cl)cc1	none
CC1(C)CC(Cc2ccc(C(=O)c3ccccc3)cc2)N(C(=O)OC(C)(C)C)N1 (centres undefined)	none (no result: GRK2 inh, SR-BI DiI-HDL act, SR-BI DiI inh)
C=Cc1cccc(NC(=O)c2ccc(NC(=O)c3ccco3)cc2)c1	SR-BI DiI inh 92.4
C[C@H]1CN([C@@H](C)CO)S(=O)(=O)c2ccc(/C=C/c3ccccc3)cc2O[C@H]1CN(C)C(=O)NC1CCCCC1	none (no result: GRK2 inh, SR-BI DiI-HDL act, SR-BI DiI inh)
COCCNC(=O)/C(C#N)=C/c1cc(Br)c(O)c(OC)c1	GRK2 inh 43
CC1N(C)c2cc(NC(=O)c3ccco3)ccc2C1(C)C (centres undefined)	SR-BI DiI-HDL act 139.5
COc1ccc2c(C#CCCO)c(-c3ccc(S(C)(=O)=O)cc3)sc2c1	SR-BI DiI inh 83
O=C(CSCc1ccccc1)NNc1c(F)c(F)cc(F)c1F	none
Cc1ccccc1NC(=O)NCCc1nc2ccccc2[nH]1	none
Cc1ccc(Cl)cc1N1C(=O)CC(Sc2ccccc2N)C1=O (centres undefined)	none (no result: GRK2 inh, SR-BI DiI-HDL act, SR-BI DiI inh)
O=[N+]([O-])c1ccc(NN=Cc2cc(Br)ccc2O)nc1	SR-BI DiI inh 135 (no result: GRK2 inh)
Cc1cccc(NC(=O)c2ccc(N(C)C3CCCCC3)c([N+](=O)[O-])c2)n1	SR-BI DiI inh 85
CC(C)N=c1cc2n(-c3ccc(Cl)cc3)c3ccccc3nc-2cc1Nc1ccc(Cl)cc1	SR-BI DiI inh 83.1
COc1cc(/C=C2\CCCc3c2nc2ccccc2c3C(=O)O)cc(OC)c1O	SR-BI DiI-HDL act 230.5
COc1ccc(NC(=O)C2(c3ccc(NC(=O)c4ccc(C)cc4)cc3)CCCC2)cc1	none
COc1ccc(OC)c(NC(=O)c2cc(S(=O)(=O)NCc3ccco3)ccc2F)c1	SR-BI DiI inh 83
Cc1cccc(NC(=O)c2ccc(OCc3c(C)noc3C)cc2)c1	SR-BI DiI inh 73
Cc1cccc(C(=O)NNC(=O)C23CC4CC(CC(C4)C2)C3)c1O	SR-BI DiI inh 100
C#CCOCCOCCOCCNc1nc(N2CCN(C(=O)CCCCCCCCCCNC(=O)Cn3cc(CCCCCN)nn3)CC2)nc(N2CCN(C(=O)CCCCCCCCCCNC(=O)[C@@H]([C@H](C)O)n3cc(C)nn3)CC2)n1	Rin1-Abl PPI inh 11
COc1ccc(NC(=O)CSc2nc3ccccc3nc2N2CCCCC2)cc1	none
CCOC(=O)c1cc(-c2ccccc2)sc1NC(=O)C(C)OC(=O)c1cccnc1Cl (centres undefined)	GRK2 inh 100
CC(C)N1CCC1(C)C(=O)Nc1nccc2cccnc12 (centres undefined)	none (no result: GRK2 inh, SR-BI DiI-HDL act, SR-BI DiI inh)
COC(=O)c1cccc(NC(=O)c2cccc(-n3cnnn3)c2)c1	none (no result: GRK2 inh, SR-BI DiI-HDL act, SR-BI DiI inh)
Cc1ccccc1C(=O)N1CCC(C(=O)Nc2ccc(S(=O)(=O)N3CCOCC3)cc2)CC1	none
CC(=NOC(=O)c1ccc(I)cc1)c1nccs1	none (no result: GRK2 inh, SR-BI DiI-HDL act, SR-BI DiI inh)
CC(=O)Cn1c(=O)oc2ccccc21	SR-BI DiI-HDL act 113
Nc1ccc2c(c1)Cc1cc([N+](=O)[O-])ccc1-2	none
CCc1nc2c(OCc3ccc(Cl)cc3)cccn2c1N(C)C(=O)c1ccc(C)cc1	none (no result: GRK2 inh, SR-BI DiI-HDL act, SR-BI DiI inh)
O=C(c1ccccc1F)N(Cc1ccc2c(c1)OCO2)Cc1cc2cc3c(cc2n2nnnc12)OCO3	SR-BI DiI inh 72 (no result: SR-BI DiI-HDL act)
O=C(CSc1cn(CCNC(=O)c2cccs2)c2ccccc12)NCc1ccccc1	none
CCOC(=O)c1sc(NC(=O)CSc2nc(C)cc(C)c2C#N)c(C#N)c1C	none
COc1cccc(N=Nc2ccc(O)c3ncccc23)c1	none
COc1ccc(C(=O)c2cc([N+](=O)[O-])ccc2N2CCCC2)cc1	SR-BI DiI inh 70
COc1cccc(C(=O)Nc2ccc(NC(=O)c3ccco3)nc2)c1	none
CCN(c1ccc(NC(=O)COC(=O)C2CCN(c3ccc(C(F)(F)F)cn3)CC2)cc1)C(C)C	none (no result: GRK2 inh)
CCOc1ccc(C(=O)Nc2cccc(-c3nc4cccnc4o3)c2)cc1Cl	SR-BI DiI inh 83
O=C(NCCCn1ccnc1)/C(=C\c1cccnc1)NC(=O)c1cccc(Br)c1	GRK2 inh 66
O=C(NC(=S)Nc1cccc(NC(=S)NC(=O)c2ccccc2)c1)c1ccccc1	SR-BI DiI inh 71.7 (no result: GRK2 inh)
CC(C)(C)c1ccc(CC(=O)N2CCC2(C)C(=O)NS(=O)(=O)c2ccc(Cl)s2)cc1 (centres undefined)	none (no result: GRK2 inh, SR-BI DiI-HDL act, SR-BI DiI inh)
CC(C)c1ccc(CC(=O)N2CCC2(C)C(=O)NS(=O)(=O)c2cccc(OC(F)F)c2)cc1 (centres undefined)	none (no result: GRK2 inh, SR-BI DiI-HDL act, SR-BI DiI inh)
COc1ccccc1-n1c2nc3ccccc3nc2c2c(=O)n(-c3cc(C)cc(C)c3)cnc21	SR-BI DiI inh 78.7
CC(C)C(=O)N[C@@H]1c2ccccc2CC[C@@H]1O	none
CCN(CC)S(=O)(=O)c1cc(NC(=O)c2ccc(Br)s2)ccc1C	SR-BI DiI inh 75.1
CNc1sc(C(=O)c2cccs2)c(N)c1-c1nc2ccccc2s1	SR-BI DiI inh 95.2
